According to ChEMBL document CHEMBL3526053, “Species-dependent uptake of glycylsarcosine but not oseltamivir in Pichia pastoris expressing the rat, mouse, and human intestinal peptide transporter PEPT1” (Drug Metab Dispos, 2012):

What was measured:
Assay type in all cases: ADME
[1] = target: T1, Solute carrier family 15 member 1 (Mus musculus, UniProt Q9JIP7); experiment: Drug uptake in Pichia pastoris GS115 expressing mouse recombinant PEPT1 at 5 uM after 30s by dual-channel liquid scintillation counting analysis in presence of L-histidine relative to control; settings: 0.5 min
T1 sequence (Q9JIP7 whole entry): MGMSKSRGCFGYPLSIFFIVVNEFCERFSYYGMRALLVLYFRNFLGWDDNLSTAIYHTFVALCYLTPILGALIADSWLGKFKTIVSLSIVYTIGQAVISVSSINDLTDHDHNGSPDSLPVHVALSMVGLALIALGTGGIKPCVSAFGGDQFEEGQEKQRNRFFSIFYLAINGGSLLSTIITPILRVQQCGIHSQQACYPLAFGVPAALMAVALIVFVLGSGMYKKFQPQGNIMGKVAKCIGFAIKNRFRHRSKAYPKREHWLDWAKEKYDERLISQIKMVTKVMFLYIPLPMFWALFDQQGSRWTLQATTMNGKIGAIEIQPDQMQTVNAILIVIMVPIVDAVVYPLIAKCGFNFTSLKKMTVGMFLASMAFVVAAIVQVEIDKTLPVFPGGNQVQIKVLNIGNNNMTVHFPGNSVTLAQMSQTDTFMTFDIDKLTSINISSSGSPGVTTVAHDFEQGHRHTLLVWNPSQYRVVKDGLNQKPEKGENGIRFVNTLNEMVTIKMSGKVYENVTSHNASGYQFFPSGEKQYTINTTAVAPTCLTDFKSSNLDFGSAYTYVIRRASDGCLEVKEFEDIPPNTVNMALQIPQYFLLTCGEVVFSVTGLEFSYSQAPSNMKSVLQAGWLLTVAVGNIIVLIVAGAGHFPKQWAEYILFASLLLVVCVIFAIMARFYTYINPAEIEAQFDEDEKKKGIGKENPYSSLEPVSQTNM
In short: (§1)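 [3H]GlySar 5.0 µM final, 30-s uptake at 24°C in 100 mM potassium phosphate pH 6.5, with or without a potential inhibitor at 10 mM. Cells are methanol-induced transformants. Values are vector-subtracted and expressed as percent of buffer control. Mean ± SE (n=3). ANOVA with Dunnett's test.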

[2] = target: T1, Solute carrier family 15 member 1; experiment: Drug uptake in Pichia pastoris GS115 expressing mouse recombinant PEPT1 at 5 uM after 30s by dual-channel liquid scintillation counting analysis in presence of cephapirin relative to control; settings: 0.5 min; in short: as §1
[3] = target: T2, Solute carrier family 15 member 1 (Rattus norvegicus, UniProt P51574); experiment: Drug uptake in Pichia pastoris GS115 expressing rat recombinant PEPT1 at 5 uM after 30s by dual-channel liquid scintillation counting analysis in presence of GlyPro relative to control; settings: in vivo, 0.5 min; in short: as §1
T2 sequence (P51574 whole entry): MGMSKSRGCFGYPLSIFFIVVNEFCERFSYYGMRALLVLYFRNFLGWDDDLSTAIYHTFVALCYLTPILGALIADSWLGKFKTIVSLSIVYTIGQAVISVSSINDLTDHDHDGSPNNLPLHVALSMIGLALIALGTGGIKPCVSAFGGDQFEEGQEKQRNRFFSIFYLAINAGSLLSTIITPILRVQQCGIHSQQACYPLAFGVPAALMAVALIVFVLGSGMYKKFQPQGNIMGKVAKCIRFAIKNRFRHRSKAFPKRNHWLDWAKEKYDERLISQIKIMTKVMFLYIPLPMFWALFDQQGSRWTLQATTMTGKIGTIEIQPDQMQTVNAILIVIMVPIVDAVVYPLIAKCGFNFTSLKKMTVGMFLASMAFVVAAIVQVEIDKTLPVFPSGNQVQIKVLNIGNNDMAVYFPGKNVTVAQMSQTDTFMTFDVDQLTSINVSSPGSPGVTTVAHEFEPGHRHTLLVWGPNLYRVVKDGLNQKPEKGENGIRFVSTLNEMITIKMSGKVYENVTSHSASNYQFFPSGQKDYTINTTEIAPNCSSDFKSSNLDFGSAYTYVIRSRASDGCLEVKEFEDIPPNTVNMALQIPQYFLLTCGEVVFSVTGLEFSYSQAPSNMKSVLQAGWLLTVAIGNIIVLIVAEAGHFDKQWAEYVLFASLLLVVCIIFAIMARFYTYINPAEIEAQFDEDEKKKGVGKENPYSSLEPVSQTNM

[4] = target: T2, Solute carrier family 15 member 1; experiment: Drug uptake in Pichia pastoris GS115 expressing rat recombinant PEPT1 at 5 uM after 30s by dual-channel liquid scintillation counting analysis in presence of glycine relative to control; settings: 0.5 min
In short: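 Rat PEPT1 (pPIC3.5K-rPept1) in GS115 His+Mut+ transformant, methanol-induced 20-24 hr in BMMY at 30°C, washed into 100 mM potassium phosphate pH 6.5. [3H]GlySar final 5.0 µM with inhibitor at 10 mM, 30 sec at 24°C. Counts taken by liquid scintillation after 24 hr standing. Values are vector-subtracted and given as % of buffer control. Mean ± SE, n=3.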

[5] = target: T1, Solute carrier family 15 member 1; experiment: Drug uptake in Pichia pastoris GS115 expressing mouse recombinant PEPT1 at 5 uM after 30s by dual-channel liquid scintillation counting analysis in presence of elacridar relative to control; settings: 0.5 min; in short: as §1
PEPT1 [6] = target: T3, PEPT1 (Rattus norvegicus, UniProt P51574); experiment: Drug uptake in Pichia pastoris GS115 expressing rat recombinant PEPT1 at 5 uM after 30s by dual-channel liquid scintillation counting analysis relative to vector control; settings: read-out: FC
T3 sequence (P51574 whole entry): T2 sequence (P51574 whole entry)
In short: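 Rat PEPT1 and vector-only (pPIC3.5K) GS115 yeast, methanol-induced 20-24 hr. Cells were washed and concentrated tenfold in 100 mM phosphate buffer pH 6.5. [3H]GlySar or [14C]oseltamivir final 5.0 µM, 24°C, 30 sec and 5 min. Nonspecific binding was measured at 0°C and zero time. Uptake is given as pmol/OD600 by scintillation counting. Mean ± SE, n=6.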

PEPT1 [7] = target: T3, PEPT1; experiment: Drug uptake in Pichia pastoris GS115 expressing rat recombinant PEPT1 at 5 uM after 30 mins by dual-channel liquid scintillation counting analysis relative to vector control; settings: read-out: FC
In short: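 5.0 µM radiolabelled substrate ([3H]GlySar or [14C]oseltamivir) is incubated 30 min at 24°C with induced transformants in 100 mM potassium phosphate pH 6.5. Cell-associated radioactivity is counted by scintillation after standing 24 h and normalised to OD600. Results are compared with pPIC3.5K vector-alone cells. Mean ± SE (n=6).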

Drug uptake [1]: 103%
Drug uptake [2]: 83.7%
Drug uptake [3]: 0.6%
Drug uptake [4]: 91.5%
Drug uptake [5]: 89.3%
uptake ratio at 0.5 min, 5 µM (PEPT1 [6]): 136
uptake ratio at 0.5 h, 5 µM (PEPT1 [7]): 100
Structure (SMILES): [3H]C(C(=O)O)N(C)C(=O)CN (configuration not stated)
